Reference: ChEMBL document CHEMBL2202989, “New adamantane phenylalkylamines with σ-receptor binding affinity and anticancer activity, associated with putative antagonism of neuropathic pain” (J Med Chem, 2012)

system: BXPC-3; assay: Growth inhibition of human BxPC3 cells after 48 hrs by SRB assay; assay type: functional; conditions: BXPC-3, 48 h
Outline: (§1)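 Cells grown in RPMI 1640 with 5% heat-inactivated FCS, 2 mM L-glutamine and antibiotics, 37 °C, 5% CO2. Seeded at 3500–30000 cells/well and left 24 h before dosing. DMSO solutions added at 10-fold dilutions from 100 to 0.01 μM for 48 h. Cells TCA-fixed and SRB-stained, absorbance read at 540 nm; GI50 derived against the time-zero plate.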

SMILES	GI50 [µM]	LC50 [µM]	TGI [µM]
CCN1CCN(CCc2ccc(C(c3ccccc3)C34CC5CC(CC(C5)C3)C4)cc2)CC1 (configuration not stated)	8.35	0.0898	45.2
c1ccc(C(c2ccc(CN3CCNCC3)cc2)C23CC4CC(CC(C4)C2)C3)cc1 (configuration not stated)	4.3	0.00951	6.9
CCN1CCN(Cc2ccc(C(c3ccccc3)C34CC5CC(CC(C5)C3)C4)cc2)CC1 (configuration not stated)	4.33	0.00935	6.84

system: MIA PaCa-2; assay: Growth inhibition of human MIAPaCa2 cells after 48 hrs by SRB assay; assay type: functional; conditions: MIA PaCa-2, 48 h; outline: as §1

SMILES	GI50 [µM]	TGI [µM]
CCN1CCN(CCc2ccc(C(c3ccccc3)C34CC5CC(CC(C5)C3)C4)cc2)CC1 (configuration not stated)	20.9	49.2
CCN1CCN(Cc2ccc(C(c3ccccc3)C34CC5CC(CC(C5)C3)C4)cc2)CC1 (configuration not stated)	8.24	43.7

same assay, conditions: MIA PaCa-2, 48 h, read-out: LC50 (the source's name)

SMILES	CC50 [µM]
CCN1CCN(CCc2ccc(C(c3ccccc3)C34CC5CC(CC(C5)C3)C4)cc2)CC1 (configuration not stated)	0.0775
CCN1CCN(Cc2ccc(C(c3ccccc3)C34CC5CC(CC(C5)C3)C4)cc2)CC1 (configuration not stated)	0.0886

system: HL-60(TB); assay: Growth inhibition of human HL-60(TB) cells after 48 hrs by SRB assay; assay type: functional; conditions: HL-60, 48 h
Outline: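 Cells kept in RPMI 1640 with 5% FCS at 37 °C, 5% CO2, and seeded 24 h before dosing. Compound given from DMSO at 10-fold dilutions, 100 to 0.01 μM, for 48 h. Cells fixed with TCA, stained with SRB, absorbance read at 540 nm. GI50 taken from a time-zero plate.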

SMILES	GI50 [µM]	TGI [µM]
c1ccc(C(c2ccc(CN3CCNCC3)cc2)C23CC4CC(CC(C4)C2)C3)cc1 (configuration not stated)	0.00448	0.00759
CCN1CCN(Cc2ccc(C(c3ccccc3)C34CC5CC(CC(C5)C3)C4)cc2)CC1 (configuration not stated)	0.00433	0.00775

same assay, conditions: HL-60, 48 h, read-out: LC50 (the source's name)

SMILES	CC50 [µM]
c1ccc(C(c2ccc(CN3CCNCC3)cc2)C23CC4CC(CC(C4)C2)C3)cc1 (configuration not stated)	0.1
CCN1CCN(Cc2ccc(C(c3ccccc3)C34CC5CC(CC(C5)C3)C4)cc2)CC1 (configuration not stated)	0.1

system: U-251; assay: Growth inhibition of human U251 cells after 48 hrs by SRB assay; assay type: functional; conditions: U-251, 48 h; outline: as §1

SMILES	GI50 [µM]	TGI [µM]
CCN1CCN(CCc2ccc(C(c3ccccc3)C34CC5CC(CC(C5)C3)C4)cc2)CC1 (configuration not stated)	3.54	6.19
c1ccc(C(c2ccc(CN3CCNCC3)cc2)C23CC4CC(CC(C4)C2)C3)cc1 (configuration not stated)	3.41	5.92
CCN1CCN(Cc2ccc(C(c3ccccc3)C34CC5CC(CC(C5)C3)C4)cc2)CC1 (configuration not stated)	4.33	7.8

same assay, conditions: U-251, 48 h, read-out: LC50 (the source's name)

SMILES	CC50 [µM]
CCN1CCN(CCc2ccc(C(c3ccccc3)C34CC5CC(CC(C5)C3)C4)cc2)CC1 (configuration not stated)	0.00847
c1ccc(C(c2ccc(CN3CCNCC3)cc2)C23CC4CC(CC(C4)C2)C3)cc1 (configuration not stated)	0.00843
CCN1CCN(Cc2ccc(C(c3ccccc3)C34CC5CC(CC(C5)C3)C4)cc2)CC1 (configuration not stated)	0.0685

system: NHDF; assay: (§2) Growth inhibition of human NHDF cells after 48 hrs by SRB assay; assay type: cell-based; conditions: nhdf, 48 h; outline: as §1

SMILES	LC50 [µM]	TGI [µM]
CCN1CCN(CCc2ccc(C(c3ccccc3)C34CC5CC(CC(C5)C3)C4)cc2)CC1 (configuration not stated)	100	83.6
c1ccc(C(c2ccc(CN3CCNCC3)cc2)C23CC4CC(CC(C4)C2)C3)cc1 (configuration not stated)	9.73	6.69
CCN1CCN(Cc2ccc(C(c3ccccc3)C34CC5CC(CC(C5)C3)C4)cc2)CC1 (configuration not stated)	100	66.8

system: not listed separately; assay: as §2; assay type: cell-based; conditions: NHDF cells; outline: as §1

SMILES	GI50 at 48 h [µM]
CCN1CCN(CCc2ccc(C(c3ccccc3)C34CC5CC(CC(C5)C3)C4)cc2)CC1 (configuration not stated)	7.31
c1ccc(C(c2ccc(CN3CCNCC3)cc2)C23CC4CC(CC(C4)C2)C3)cc1 (configuration not stated)	3.66
CCN1CCN(Cc2ccc(C(c3ccccc3)C34CC5CC(CC(C5)C3)C4)cc2)CC1 (configuration not stated)	6.59

system: DU-145; assay: Growth inhibition of human DU145 cells after 48 hrs by SRB assay; assay type: functional; conditions: DU-145, 48 h; outline: as §1

SMILES	GI50 [µM]	TGI [µM]
c1ccc(C(c2ccc(CN3CCNCC3)cc2)C23CC4CC(CC(C4)C2)C3)cc1 (configuration not stated)	4.23	17.8
CCN1CCN(Cc2ccc(C(c3ccccc3)C34CC5CC(CC(C5)C3)C4)cc2)CC1 (configuration not stated)	5.73	46.1

same assay, conditions: DU-145, 48 h, read-out: LC50 (the source's name)

SMILES	CC50 [µM]
c1ccc(C(c2ccc(CN3CCNCC3)cc2)C23CC4CC(CC(C4)C2)C3)cc1 (configuration not stated)	0.0392
CCN1CCN(Cc2ccc(C(c3ccccc3)C34CC5CC(CC(C5)C3)C4)cc2)CC1 (configuration not stated)	0.1

system: HCT-15; assay: Growth inhibition of human HCT15 cells after 48 hrs by SRB assay; assay type: functional; conditions: HCT-15, 48 h; outline: as §1

SMILES	GI50 [µM]	TGI [µM]
CCN1CCN(CCc2ccc(C(c3ccccc3)C34CC5CC(CC(C5)C3)C4)cc2)CC1 (configuration not stated)	5.64	17.2
c1ccc(C(c2ccc(CN3CCNCC3)cc2)C23CC4CC(CC(C4)C2)C3)cc1 (configuration not stated)	3.28	5.76
CCN1CCN(Cc2ccc(C(c3ccccc3)C34CC5CC(CC(C5)C3)C4)cc2)CC1 (configuration not stated)	3.36	6.36

same assay, conditions: HCT-15, 48 h, read-out: LC50 (the source's name)

SMILES	CC50 [µM]
CCN1CCN(CCc2ccc(C(c3ccccc3)C34CC5CC(CC(C5)C3)C4)cc2)CC1 (configuration not stated)	0.1
c1ccc(C(c2ccc(CN3CCNCC3)cc2)C23CC4CC(CC(C4)C2)C3)cc1 (configuration not stated)	0.00824
CCN1CCN(Cc2ccc(C(c3ccccc3)C34CC5CC(CC(C5)C3)C4)cc2)CC1 (configuration not stated)	0.0094

system: OVCAR-5; assay: Growth inhibition of human OVCAR5 cells after 48 hrs by SRB assay; assay type: functional; conditions: OVCAR-5, 48 h; outline: as §1

SMILES	GI50 [µM]	TGI [µM]
CCN1CCN(CCc2ccc(C(c3ccccc3)C34CC5CC(CC(C5)C3)C4)cc2)CC1 (configuration not stated)	28.1	53.8
CCN1CCN(Cc2ccc(C(c3ccccc3)C34CC5CC(CC(C5)C3)C4)cc2)CC1 (configuration not stated)	18.1	43.8

same assay, conditions: OVCAR-5, 48 h, read-out: LC50 (the source's name)

SMILES	CC50 [µM]
CCN1CCN(CCc2ccc(C(c3ccccc3)C34CC5CC(CC(C5)C3)C4)cc2)CC1 (configuration not stated)	0.0685
CCN1CCN(Cc2ccc(C(c3ccccc3)C34CC5CC(CC(C5)C3)C4)cc2)CC1 (configuration not stated)	0.07

system: HUVEC; assay: (§3) Growth inhibition of human HUVEC cells after 48 hrs by SRB assay; assay type: cell-based; conditions: huvec, 48 h; outline: as §1

SMILES	LC50 [µM]	TGI [µM]
CCN1CCN(CCc2ccc(C(c3ccccc3)C34CC5CC(CC(C5)C3)C4)cc2)CC1 (configuration not stated)	9.62	7.36
c1ccc(C(c2ccc(CN3CCNCC3)cc2)C23CC4CC(CC(C4)C2)C3)cc1 (configuration not stated)	17.43	5.98
CCN1CCN(Cc2ccc(C(c3ccccc3)C34CC5CC(CC(C5)C3)C4)cc2)CC1 (configuration not stated)	9.54	5.34

system: not listed separately; assay: as §3; assay type: cell-based; conditions: HUVEC cells; outline: as §1

SMILES	GI50 at 48 h [µM]
CCN1CCN(CCc2ccc(C(c3ccccc3)C34CC5CC(CC(C5)C3)C4)cc2)CC1 (configuration not stated)	5.1
c1ccc(C(c2ccc(CN3CCNCC3)cc2)C23CC4CC(CC(C4)C2)C3)cc1 (configuration not stated)	2.91
CCN1CCN(Cc2ccc(C(c3ccccc3)C34CC5CC(CC(C5)C3)C4)cc2)CC1 (configuration not stated)	1.14

system: SK-HEP1; assay: Growth inhibition of human SKHEP1 cells after 48 hrs by SRB assay; assay type: functional; conditions: SK-HEP1, 48 h; outline: as §1

SMILES	GI50 [µM]	TGI [µM]
CCN1CCN(CCc2ccc(C(c3ccccc3)C34CC5CC(CC(C5)C3)C4)cc2)CC1 (configuration not stated)	4.14	7.66
c1ccc(C(c2ccc(CN3CCNCC3)cc2)C23CC4CC(CC(C4)C2)C3)cc1 (configuration not stated)	3.51	6.17
CCN1CCN(Cc2ccc(C(c3ccccc3)C34CC5CC(CC(C5)C3)C4)cc2)CC1 (configuration not stated)	5.9	24.3

same assay, conditions: SK-HEP1, 48 h, read-out: LC50 (the source's name)

SMILES	CC50 [µM]
CCN1CCN(CCc2ccc(C(c3ccccc3)C34CC5CC(CC(C5)C3)C4)cc2)CC1 (configuration not stated)	0.1
c1ccc(C(c2ccc(CN3CCNCC3)cc2)C23CC4CC(CC(C4)C2)C3)cc1 (configuration not stated)	0.00884
CCN1CCN(Cc2ccc(C(c3ccccc3)C34CC5CC(CC(C5)C3)C4)cc2)CC1 (configuration not stated)	0.0902

system: not listed separately; assay: Growth inhibition of human MSC cells after 48 hrs by SRB assay; assay type: cell-based; conditions: not given; outline: as §1

SMILES	TGI [µM]
CCN1CCN(CCc2ccc(C(c3ccccc3)C34CC5CC(CC(C5)C3)C4)cc2)CC1 (configuration not stated)	2.93
c1ccc(C(c2ccc(CN3CCNCC3)cc2)C23CC4CC(CC(C4)C2)C3)cc1 (configuration not stated)	3.14
CCN1CCN(Cc2ccc(C(c3ccccc3)C34CC5CC(CC(C5)C3)C4)cc2)CC1 (configuration not stated)	4.61

system: PC-3; assay: Growth inhibition of human PC3 cells after 48 hrs by SRB assay; assay type: functional; conditions: PC-3, 48 h; outline: as §1

SMILES	GI50 [µM]	TGI [µM]
CCN1CCN(CCc2ccc(C(c3ccccc3)C34CC5CC(CC(C5)C3)C4)cc2)CC1 (configuration not stated)	4.83	9.53
c1ccc(C(c2ccc(CN3CCNCC3)cc2)C23CC4CC(CC(C4)C2)C3)cc1 (configuration not stated)	3.89	7.52
CCN1CCN(Cc2ccc(C(c3ccccc3)C34CC5CC(CC(C5)C3)C4)cc2)CC1 (configuration not stated)	7	7.9

same assay, conditions: PC-3, 48 h, read-out: LC50 (the source's name)

SMILES	CC50 [µM]
CCN1CCN(CCc2ccc(C(c3ccccc3)C34CC5CC(CC(C5)C3)C4)cc2)CC1 (configuration not stated)	0.0867
c1ccc(C(c2ccc(CN3CCNCC3)cc2)C23CC4CC(CC(C4)C2)C3)cc1 (configuration not stated)	0.0692
CCN1CCN(Cc2ccc(C(c3ccccc3)C34CC5CC(CC(C5)C3)C4)cc2)CC1 (configuration not stated)	0.0624

system: IGROV-1; assay: Growth inhibition of human IGROV1 cells after 48 hrs by SRB assay; assay type: functional; conditions: IGROV-1, 48 h; outline: as §1

SMILES	GI50 [µM]	TGI [µM]
CCN1CCN(CCc2ccc(C(c3ccccc3)C34CC5CC(CC(C5)C3)C4)cc2)CC1 (configuration not stated)	4.49	9.83

same assay, conditions: IGROV-1, 48 h, read-out: LC50 (the source's name)

SMILES	CC50 [µM]
CCN1CCN(CCc2ccc(C(c3ccccc3)C34CC5CC(CC(C5)C3)C4)cc2)CC1 (configuration not stated)	0.0968

system: MCF7; assay: Growth inhibition of human MCF7 cells after 48 hrs by SRB assay; assay type: functional; conditions: MCF7, 48 h; outline: as §1

SMILES	GI50 [µM]	TGI [µM]
CCN1CCN(CCc2ccc(C(c3ccccc3)C34CC5CC(CC(C5)C3)C4)cc2)CC1 (configuration not stated)	3.9	8.5
c1ccc(C(c2ccc(CN3CCNCC3)cc2)C23CC4CC(CC(C4)C2)C3)cc1 (configuration not stated)	2.45	5.51
CCN1CCN(Cc2ccc(C(c3ccccc3)C34CC5CC(CC(C5)C3)C4)cc2)CC1 (configuration not stated)	2.26	5.92

same assay, conditions: MCF7, 48 h, read-out: LC50 (the source's name)

SMILES	CC50 [µM]
CCN1CCN(CCc2ccc(C(c3ccccc3)C34CC5CC(CC(C5)C3)C4)cc2)CC1 (configuration not stated)	0.0971
c1ccc(C(c2ccc(CN3CCNCC3)cc2)C23CC4CC(CC(C4)C2)C3)cc1 (configuration not stated)	0.00857
CCN1CCN(Cc2ccc(C(c3ccccc3)C34CC5CC(CC(C5)C3)C4)cc2)CC1 (configuration not stated)	0.00958
